Data from ChEMBL document CHEMBL5096209, “Structure-Activity Studies of 3,9-Diazaspiro[5.5]undecane-Based γ-Aminobutyric Acid Type A Receptor Antagonists with Immunomodulatory Effect” (J Med Chem, 2021).
Calls of active or inactive are those of the source. The calls are words filed in the database; no cut-off is given here.

Test system: CD8-positive T cell
Assay: Antiproliferative activity against mouse CD8-positive T cells at 100 uM measured after 48 hrs by flow cytometry analysis
Assay type: functional, cell-based
Summary of the method: (§1)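 Splenocytes came from female wild-type BALB/c mice and were red-cell lysed. They were labelled with 5 μM CFSE for 10 min at room temperature and activated with soluble anti-mouse CD3 (145.2C11) at 33 ng/mL. Culture ran 48 h in RPMI with 10% FCS and 2 μM 2-mercaptoethanol. Percent proliferating CD4+ and CD8+ cells was read by flow cytometry. n≥6 independent experiments; one-way ANOVA with Tukey.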

Compound	Activity
Cc1nnc2n1-c1ccc(Cl)cc1C(c1ccccc1)=NC2 [ALPRAZOLAM]	Active

Test system: CD4+ve Th
Assay: Antiproliferative activity against mouse CD4+ve Th cells at 100 uM measured after 48 hrs by flow cytometry analysis
Assay type: functional, cell-based
Summary of the method: as §1

Compound	Activity
Cc1nnc2n1-c1ccc(Cl)cc1C(c1ccccc1)=NC2 [ALPRAZOLAM]	Active

Test system: not listed separately
Assay: Induction of cell proliferation of human CD8-positive T cells at 100 uM measured after 96 hrs by flow cytometry analysis relative to control
Assay type: functional
Summary of the method: (§2)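 Rescue format on human PBMC. Cells were CFSE-labelled (5 μM), stimulated with anti-CD3 OKT3 at 100 pg/mL, and treated with alprazolam 33 μM plus test agent at 100 μM. Culture ran 96 h. Proliferating CD4+ and CD8+ T cell percentages were measured by flow cytometry. Vehicle controls (methanol, DMSO) were included. n≥6 independent experiments; one-way ANOVA with Tukey.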

Compound	Activity
C[N+]1(C)CCc2cc3c(cc2[C@H]1[C@@H]1OC(=O)c2c1ccc1c2OCO1)OCO3.[I-]	20%

Test system: CD4+ve Th
Assay: Induction of cell proliferation of human CD4+ve Th cells at 100 uM measured after 96 hrs by flow cytometry analysis relative to control
Assay type: functional
Summary of the method: as §2

Compound	Activity
C[N+]1(C)CCc2cc3c(cc2[C@H]1[C@@H]1OC(=O)c2c1ccc1c2OCO1)OCO3.[I-]	20%

Test system: not listed separately
Assay: Antiproliferative activity against human CD8-positive T cells at 33 uM measured after 96 hrs by flow cytometry analysis relative to control
Assay type: functional, CD8-positive T cell
Summary of the method: (§3)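 Human PBMC were isolated from leukocyte cones by density gradient centrifugation and frozen. After overnight high-density culture at 1×10^7 cells/ml, cells were labelled with 5 μM CFSE for 10 min at room temperature and stimulated with soluble anti-CD3 (OKT3) at 100 pg/mL. Culture ran 96 h. Proliferating CD4+ and CD8+ cells were scored by CFSE flow cytometry against a PBS control. n≥6 independent experiments; one-way ANOVA with Tukey.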

Compound	Activity
Cc1nnc2n1-c1ccc(Cl)cc1C(c1ccccc1)=NC2 [ALPRAZOLAM]	34.8%

Target: GABA-A receptor; anion channel
Assay: Displacement of [3H]-muscimol from rat cortical synaptic membrane GABAA receptor assessed as inhibition constant by microscint-scintillation method
Assay type: cell membranes, Cortex
Summary of the method: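 Rat cortical synaptic membranes, washed repeatedly in 50 mM Tris-HCl pH 7.4, 70–80 μg protein. Incubated at 0 °C with 5 nM [3H]-muscimol (final) and a range of test concentrations, then filtered and counted by scintillation. Nonspecific binding defined with 1.0 mM GABA. IC50 converted to Ki by Cheng–Prusoff, triplicate, three independent experiments.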

Compound	Ki	pKi
O=C(c1cccc([N+](=O)[O-])c1)N1CCC2(CCNCC2)CC1	1500 nM	–
O=C(c1cccc(OCc2ccccc2)c1)N1CCC2(CCNCC2)CC1	1000 nM	–
O=C(c1cccc(OCc2cccs2)c1)N1CCC2(CCNCC2)CC1	1000 nM	–
COC(=O)N1CCC2(CCNCC2)CC1	37000 nM	–
Brc1ccc(CN2CCC3(CCNCC3)CC2)cc1	27000 nM	–
Nc1ccc(C(=O)N2CCC3(CCNCC3)CC2)cc1	710 nM	6.16
O=C(c1ccc([N+](=O)[O-])cc1)N1CCC2(CCNCC2)CC1	9400 nM	–
O=C(c1ccccc1)N1CCC2(CCNCC2)CC1	1400 nM	–
O=C(c1ccccc1Br)N1CCC2(CCNCC2)CC1	2700 nM	–
O=C(c1ccc(C(F)(F)F)cc1)N1CCC2(CCNCC2)CC1	2200 nM	–
O=C(c1ccc(Br)cc1)N1CCC2(CCNCC2)CC1	230 nM	–
CC(=O)N1CCC2(CCNCC2)CC1	> 100000 nM	–
O=C(c1ccc(O)cc1)N1CCC2(CCNCC2)CC1	860 nM	6.08
O=C(c1ccc(OCc2ccccc2)cc1)N1CCC2(CCNCC2)CC1	1000 nM	–
O=C(c1cccc(Br)c1)N1CCC2(CCNCC2)CC1	300 nM	–
Nc1cccc(C(=O)N2CCC3(CCNCC3)CC2)c1	1200 nM	–
Cc1cccc(CN2CCC3(CCNCC3)CC2)c1	> 200000 nM	–
O=C(c1cccc(O)c1)N1CCC2(CCNCC2)CC1	340 nM	6.49
Cc1ccccc1C(=O)N1CCC2(CCNCC2)CC1	4200 nM	–

Test system: not listed separately
Assay: Antiproliferative activity against human CD4+ve T cells at 33 uM measured after 96 hrs by flow cytometry analysis relative to control
Assay type: functional, CD4+ve Th
Summary of the method: as §3

Compound	Activity
Cc1nnc2n1-c1ccc(Cl)cc1C(c1ccccc1)=NC2 [ALPRAZOLAM]	35.7%
